Assays:
[1] = species: Cavia porcellus; test: In vitro nitric oxide release incubated in the absence of N-acetyl-cysteamine in phosphate buffer; type: functional
How it was run: (§1)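 Compound (0.0075 mmol) stirred under argon at 37 °C for 1 h in 0.1 M phosphate buffer pH 7.40/acetonitrile 1:1; line 6 with N-acetylcysteamine 1 equiv per ONO2, line 5 without. After air exposure, Griess reagent 10 min, A540; nitrite quantified against 3–24 µM NaNO2 standards; % NO from one ONO2, control without compound, n = 3.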

[2] = species: Cavia porcellus; test: In vitro nitric oxide release incubated in the presence of N-acetyl-cysteamine in phosphate buffer; type: functional; how it was run: as §1

`O=[N+]([O-])OCC(CO[N+](=O)[O-])O[N+](=O)[O-]` [NITROGLYCERIN] gave a Release [1] of 0.18% and a Release [2] of 5.3%.

From ChEMBL document CHEMBL1148296, “Syntheses, calcium channel agonist-antagonist modulation activities, and nitric oxide release studies of nitrooxyalkyl 1,4-dihydro-2,6-dimethyl-3-nitro-4-(2,1,3-benzoxadiazol-4-yl)pyridine-5-carboxylate racemates, enantiomers, and diastereomers” (J Med Chem, 2004)
